pEC50: −log10 of the molar value. ≈ marks a conversion by molar mass, not a printed value.
Tests used:
[1] = test system: Human immunodeficiency virus 1; experiment: Antiviral activity against wild type HIV1 3B infected in human MT2 cells assessed as protection from virus-induced cytopathicity by MTT assay; type: functional, organism-based; conditions: Human immunodeficiency virus 1, 3B
[2] = test system: Human immunodeficiency virus 1; experiment: Antiviral activity against wild type HIV1 harboring reverse transcriptase K103N/Y181C mutant infected in human MT2 cells assessed as protection from virus-induced cytopathicity by MTT assay; type: functional, organism-based; conditions: for pEC50: Human immunodeficiency virus 1, MT2, read-out: EC50; for EC50: mt2
[3] = Cytotoxicity against human MT2 cells assessed as reduction in cell viability by MTT assay; type: cell-based
[4] = test system: Human immunodeficiency virus 1; experiment: Antiviral activity against wild type HIV1 harboring reverse transcriptase Y181C mutant infected in human MT2 cells assessed as protection from virus-induced cytopathicity by MTT assay; type: functional, organism-based; conditions: for pEC50: Human immunodeficiency virus 1, MT2, read-out: EC50; for EC50: mt2
[5] = Aqueous solubility of the compound at pH 6.5 after 48 hrs by shake-flask method; type: physicochemical
In short: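 Shake-flask method: excess solid stirred in Britton–Robinson buffer, pH 6.5, for 48 h at 25 °C. The supernatant was passed through a 0.2 μm filter and quantified by UV–vis spectrophotometry. Piroxicam served as the control.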

Structure (SMILES)	pEC50 [1]	pEC50 [2]	CC50 [3]	pEC50 [4]	EC50 [2]	EC50 [4]	solubility thermodynamic at 48 h [5]
N#Cc1cc2c(Oc3ccc(F)cc3OCCn3ccc(=O)[nH]c3=O)cccc2o1	7.40	5.40	> 100000 nM	5.46			
Cc1ccnc2c1NC(=O)c1cccnc1N2C1CC1 [NEVIRAPINE]			> 100000 nM		Not Active	Not Active	
N#Cc1ccc2c(Oc3ccc(Cl)cc3OCCn3ccc(=O)[nH]c3=O)cc(Cl)cc2c1	7.96	6.60	20000 nM	7.31			
N#Cc1cc2c(Oc3ccccc3OCCn3ccc(=O)[nH]c3=O)cc(Cl)cn2c1	8.43	7.66	39000 nM	6.66			
N#Cc1cc2c(Oc3ccccc3OCCn3ccc(=O)[nH]c3=O)cccn2c1	9.42	7.96	> 100000 nM	6.51			
N#Cc1cc2c(Oc3ccc(F)cc3OCCn3ccc(=O)[nH]c3=O)cccn2c1	8.57	6.66	100000 nM	6.22			
N#C/C=C/c1cc(Cl)cc(Oc2ccc(Cl)cc2OCCn2ccc(=O)[nH]c2=O)c1		6.66		7.31			
N#Cc1ccc2c(Oc3ccccc3OCCn3ccc(=O)[nH]c3=O)cccc2c1	9.28	7.82	> 100000 nM	7.72			4.3 µg/mL (≈ 10.8 µM)
N#Cc1cc2c(Oc3ccc(F)cc3OCCn3ccc(=O)[nH]c3=O)cc(F)cn2c1	9.40	8.00	50000 nM	6.60			43.8 µg/mL (≈ 103 µM)
N#Cc1cc2c(Oc3ccccc3OCCn3ccc(=O)[nH]c3=O)cc(Cl)cc2[nH]1	6.47	5.57	81000 nM	4.57			
N#Cc1cc2c(Oc3ccccc3OCCn3ccc(=O)[nH]c3=O)cc(Cl)cc2o1	7.72	6.59	> 100000 nM	5.72			
Cc1ccc2c(Oc3ccccc3OCCn3ccc(=O)[nH]c3=O)cccc2c1	6.60	4.82	40000 nM	4.92			
O=c1ccn(CCOc2ccccc2Oc2cccc3cc(Cl)ccc23)c(=O)[nH]1	7.85	6.15	> 100000 nM	6.00			
Cc1cc(Oc2ccccc2OCCn2ccc(=O)[nH]c2=O)c2cc(C#N)[nH]c2c1	8.00	6.10	1200 nM			Not Active	
O=c1ccn(CCOc2ccccc2Oc2cc(Cl)cc3cc(Cl)ccc23)c(=O)[nH]1	7.42	6.28	45000 nM	6.37			
N#Cc1cc2c(Oc3ccc(Cl)cc3OCCn3ccc(=O)[nH]c3=O)cccc2o1	8.15		7000 nM		Not Active	Not Active	

Structure (SMILES)	pEC50 [1]	pEC50 [2]	CC50 [3]	pEC50 [4]	EC50 [2]	EC50 [4]	solubility thermodynamic at 48 h [5]
N#Cc1ccc2c(Oc3ccc(F)cc3OCCn3ccc(=O)[nH]c3=O)cc(Cl)cc2c1	8.35	7.34	16000 nM	8.28			
N#Cc1cc2c(Oc3ccc(F)cc3OCCn3ccc(=O)[nH]c3=O)cc(Cl)cn2c1	8.60	6.96	15000 nM	6.80			
O=c1ccn(CCOc2ccccc2Oc2cccc3ccccc23)c(=O)[nH]1	7.22	5.30	80000 nM	5.24			
N#Cc1ccc2c(Oc3ccc(F)cc3OCCn3ccc(=O)[nH]c3=O)cccc2c1	9.31	7.32	> 100000 nM	8.00			
N#Cc1ccc2c(Oc3ccc(Cl)cc3OCCn3ccc(=O)[nH]c3=O)cccc2c1	8.82	6.82	> 100000 nM	7.32			
N#Cc1ccc2c(Oc3ccccc3OCCn3ccc(=O)[nH]c3=O)cc(F)cc2c1	8.96	8.22	> 100000 nM	8.10			
CN1C(C(=O)Nc2ccccn2)=C(O)c2ccccc2S1(=O)=O [PIROXICAM]							5 µg/mL (≈ 15.1 µM)
N#Cc1cc2c(Oc3ccccc3OCCn3ccc(=O)[nH]c3=O)cccc2o1	7.74	6.38	> 100000 nM			Not Active	
N#Cc1ccc2c(Oc3ccccc3OCCn3ccc(=O)[nH]c3=O)cc(Cl)cc2c1	8.66	8.12	24000 nM	7.89			
N#C/C=C/c1cc(Cl)cc(Oc2ccccc2OCCn2ccc(=O)[nH]c2=O)c1	9.51	7.62	18000 nM	7.34			510 µg/mL (≈ 1240 µM)
N#Cc1cc2c(Oc3ccccc3OCCn3ccc(=O)[nH]c3=O)cc(F)cn2c1	9.15	7.17	40000 nM	6.77			
N#Cc1cc2c(Oc3ccccc3OCCn3ccc(=O)[nH]c3=O)cccc2[nH]1	7.25	5.26	72000 nM	4.42			
N#Cc1ccc2c(Oc3ccc(Cl)cc3OCCn3ccc(=O)[nH]c3=O)cc(F)cc2c1	8.30	6.82	18000 nM	7.49			
N#C/C=C/c1cc(F)cc(Oc2ccc(F)cc2OCCn2ccc(=O)[nH]c2=O)c1		7.07		7.80			10.8 µg/mL (≈ 26.3 µM)
N#Cc1ccc2c(Oc3ccc(F)cc3OCCn3ccc(=O)[nH]c3=O)cc(F)cc2c1	8.72	7.68	> 100000 nM	8.25			

From ChEMBL document CHEMBL3351558, “Picomolar Inhibitors of HIV-1 Reverse Transcriptase: Design and Crystallography of Naphthyl Phenyl Ethers” (ACS Med Chem Lett, 2014)
